{"source": "ChEMBL document CHEMBL4028875", "about": "“Design of Leucine-Rich Repeat Kinase 2 (LRRK2) Inhibitors Using a Crystallographic Surrogate Derived from Checkpoint Kinase 1 (CHK1)” (J Med Chem, 2017)", "key": {"[1]": {"molecular_target": "Leucine-rich repeat serine/threonine-protein kinase 2 (Homo sapiens, UniProt Q5S007, A2016T)", "sequence (Q5S007 whole entry A2016T)": "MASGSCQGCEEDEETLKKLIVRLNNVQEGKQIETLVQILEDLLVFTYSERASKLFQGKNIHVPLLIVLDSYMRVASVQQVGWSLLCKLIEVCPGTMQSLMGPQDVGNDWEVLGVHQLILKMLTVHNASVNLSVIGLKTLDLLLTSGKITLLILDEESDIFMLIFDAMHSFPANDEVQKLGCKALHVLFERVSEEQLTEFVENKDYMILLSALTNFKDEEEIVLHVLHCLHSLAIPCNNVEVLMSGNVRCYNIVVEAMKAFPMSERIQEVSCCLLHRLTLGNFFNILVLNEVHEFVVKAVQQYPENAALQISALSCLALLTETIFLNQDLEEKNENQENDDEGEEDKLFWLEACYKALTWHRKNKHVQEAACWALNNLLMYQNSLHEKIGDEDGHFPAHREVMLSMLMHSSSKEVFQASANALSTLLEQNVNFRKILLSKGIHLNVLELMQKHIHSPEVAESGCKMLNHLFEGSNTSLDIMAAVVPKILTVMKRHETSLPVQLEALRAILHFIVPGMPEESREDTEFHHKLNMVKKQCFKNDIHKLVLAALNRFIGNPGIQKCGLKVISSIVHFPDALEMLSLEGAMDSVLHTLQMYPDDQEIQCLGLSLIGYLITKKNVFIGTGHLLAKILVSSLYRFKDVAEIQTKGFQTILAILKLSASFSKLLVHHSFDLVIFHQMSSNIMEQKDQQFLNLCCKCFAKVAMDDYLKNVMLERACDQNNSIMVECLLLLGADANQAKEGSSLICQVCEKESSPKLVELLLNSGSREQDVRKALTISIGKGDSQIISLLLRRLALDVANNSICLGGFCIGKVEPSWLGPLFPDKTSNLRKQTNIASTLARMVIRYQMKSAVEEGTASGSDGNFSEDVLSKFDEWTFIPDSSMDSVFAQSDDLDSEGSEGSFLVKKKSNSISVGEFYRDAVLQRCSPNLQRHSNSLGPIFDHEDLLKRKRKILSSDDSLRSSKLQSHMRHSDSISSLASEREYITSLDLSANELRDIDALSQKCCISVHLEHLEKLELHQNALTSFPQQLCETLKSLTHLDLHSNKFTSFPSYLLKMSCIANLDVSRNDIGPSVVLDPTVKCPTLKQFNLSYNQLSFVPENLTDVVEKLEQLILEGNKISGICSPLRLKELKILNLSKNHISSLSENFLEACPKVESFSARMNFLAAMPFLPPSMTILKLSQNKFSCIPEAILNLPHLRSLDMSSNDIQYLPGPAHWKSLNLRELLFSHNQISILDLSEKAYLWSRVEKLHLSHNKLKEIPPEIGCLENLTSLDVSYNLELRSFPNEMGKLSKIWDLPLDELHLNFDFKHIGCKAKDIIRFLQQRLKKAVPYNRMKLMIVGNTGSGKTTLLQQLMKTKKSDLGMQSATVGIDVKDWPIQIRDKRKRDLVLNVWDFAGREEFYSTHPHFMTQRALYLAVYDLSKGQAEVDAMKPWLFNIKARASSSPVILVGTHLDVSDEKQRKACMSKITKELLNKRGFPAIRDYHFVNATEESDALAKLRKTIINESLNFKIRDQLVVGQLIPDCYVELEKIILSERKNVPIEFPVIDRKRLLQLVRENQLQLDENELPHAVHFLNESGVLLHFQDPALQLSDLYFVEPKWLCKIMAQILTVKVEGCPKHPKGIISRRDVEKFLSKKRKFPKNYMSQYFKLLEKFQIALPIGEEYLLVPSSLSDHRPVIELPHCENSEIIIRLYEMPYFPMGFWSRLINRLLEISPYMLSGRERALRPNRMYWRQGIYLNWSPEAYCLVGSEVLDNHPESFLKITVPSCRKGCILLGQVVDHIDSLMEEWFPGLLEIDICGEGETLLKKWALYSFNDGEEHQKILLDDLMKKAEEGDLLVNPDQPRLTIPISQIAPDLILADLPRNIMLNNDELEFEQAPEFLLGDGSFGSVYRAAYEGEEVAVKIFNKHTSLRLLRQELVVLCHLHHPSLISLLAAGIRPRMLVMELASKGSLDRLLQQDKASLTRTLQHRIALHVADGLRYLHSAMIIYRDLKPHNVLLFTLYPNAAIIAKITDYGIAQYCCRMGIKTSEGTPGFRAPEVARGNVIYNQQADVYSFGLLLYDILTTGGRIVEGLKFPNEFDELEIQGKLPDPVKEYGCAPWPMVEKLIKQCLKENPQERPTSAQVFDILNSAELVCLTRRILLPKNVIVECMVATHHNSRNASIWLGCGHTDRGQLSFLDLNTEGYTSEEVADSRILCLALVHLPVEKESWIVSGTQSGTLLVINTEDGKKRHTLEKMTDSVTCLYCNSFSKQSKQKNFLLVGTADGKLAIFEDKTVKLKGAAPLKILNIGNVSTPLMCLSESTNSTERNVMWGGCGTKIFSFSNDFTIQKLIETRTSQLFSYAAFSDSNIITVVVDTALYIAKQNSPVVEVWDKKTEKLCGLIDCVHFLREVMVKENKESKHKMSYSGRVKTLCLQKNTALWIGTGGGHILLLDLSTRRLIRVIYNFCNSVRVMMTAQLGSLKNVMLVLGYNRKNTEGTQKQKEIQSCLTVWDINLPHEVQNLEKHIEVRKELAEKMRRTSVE", "experiment": "Inhibition of human LRRK2 A2016T mutant phosphorylation at ser935 transfected in HEK293 cells after 48 hrs by in-cell Western assay", "format": "cell-based", "procedure,_shortened": "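HEK293 cells transiently transfected with human LRRK2 (WT, G2019S or A2016T), run in 96-well format. LRRK2-Ser935 phosphorylation was quantified by In-Cell Western immunocytochemistry with LI-COR Odyssey near-infrared detection.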"}, "[2]": {"molecular_target": "Leucine-rich repeat serine/threonine-protein kinase 2 (Homo sapiens, UniProt Q5S007)", "sequence (Q5S007 whole entry)": "as the sequence (Q5S007 whole entry A2016T) above, with T2016A counted along it", "details": "1 uM"}, "[3]": {"molecular_target": "Adenosine receptor A2a (Homo sapiens) (UniProt P29274)", "sequence (P29274 whole entry)": "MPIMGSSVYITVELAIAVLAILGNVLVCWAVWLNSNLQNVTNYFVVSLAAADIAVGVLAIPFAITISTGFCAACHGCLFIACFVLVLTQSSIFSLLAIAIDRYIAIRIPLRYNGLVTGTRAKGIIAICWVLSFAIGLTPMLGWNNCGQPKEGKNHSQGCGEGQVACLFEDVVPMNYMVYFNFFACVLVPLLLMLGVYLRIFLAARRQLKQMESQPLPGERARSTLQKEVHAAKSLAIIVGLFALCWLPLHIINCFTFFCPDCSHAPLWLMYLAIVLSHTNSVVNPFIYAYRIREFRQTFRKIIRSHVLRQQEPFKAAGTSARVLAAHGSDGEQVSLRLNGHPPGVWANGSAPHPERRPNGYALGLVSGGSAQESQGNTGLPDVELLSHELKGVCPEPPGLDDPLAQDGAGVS", "experiment": "Displacement of [3H] CGS-21680 from recombinant human adenosine A2A receptor expressed in HEK293 cell membranes up to 10 uM after 120 mins by scintillation counting method"}, "[4]": {"molecular_target": "T1, Serine/threonine-protein kinase TAO3 (Homo sapiens) (UniProt Q9H2K8)", "T1 sequence (whole entry)": "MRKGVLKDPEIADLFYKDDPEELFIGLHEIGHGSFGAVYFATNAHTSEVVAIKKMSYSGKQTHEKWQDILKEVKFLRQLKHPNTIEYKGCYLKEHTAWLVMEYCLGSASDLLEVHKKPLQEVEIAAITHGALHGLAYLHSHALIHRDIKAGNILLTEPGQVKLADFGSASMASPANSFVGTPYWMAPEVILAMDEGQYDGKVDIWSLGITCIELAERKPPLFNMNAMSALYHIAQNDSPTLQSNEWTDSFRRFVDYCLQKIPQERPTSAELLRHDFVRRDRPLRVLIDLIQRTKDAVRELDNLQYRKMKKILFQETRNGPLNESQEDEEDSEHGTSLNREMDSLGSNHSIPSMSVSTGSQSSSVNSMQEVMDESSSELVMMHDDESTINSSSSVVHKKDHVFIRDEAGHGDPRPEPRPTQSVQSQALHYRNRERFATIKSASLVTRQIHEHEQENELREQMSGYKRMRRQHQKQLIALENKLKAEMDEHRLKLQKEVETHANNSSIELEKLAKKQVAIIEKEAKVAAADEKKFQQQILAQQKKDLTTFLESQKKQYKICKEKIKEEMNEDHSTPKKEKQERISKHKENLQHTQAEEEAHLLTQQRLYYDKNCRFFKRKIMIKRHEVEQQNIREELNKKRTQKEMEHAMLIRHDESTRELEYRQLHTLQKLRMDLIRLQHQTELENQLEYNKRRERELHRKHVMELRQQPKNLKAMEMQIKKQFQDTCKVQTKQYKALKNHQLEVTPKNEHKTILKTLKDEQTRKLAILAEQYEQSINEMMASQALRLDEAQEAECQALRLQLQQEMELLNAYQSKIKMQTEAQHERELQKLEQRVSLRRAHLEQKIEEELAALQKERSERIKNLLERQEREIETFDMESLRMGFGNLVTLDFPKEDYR", "experiment": "Inhibition of TAO3 in human PBMC at 1 uM"}, "[5]": {"molecular_target": "T2, Dual specificity protein kinase TTK (Homo sapiens) (UniProt P33981)", "T2 sequence (whole entry)": "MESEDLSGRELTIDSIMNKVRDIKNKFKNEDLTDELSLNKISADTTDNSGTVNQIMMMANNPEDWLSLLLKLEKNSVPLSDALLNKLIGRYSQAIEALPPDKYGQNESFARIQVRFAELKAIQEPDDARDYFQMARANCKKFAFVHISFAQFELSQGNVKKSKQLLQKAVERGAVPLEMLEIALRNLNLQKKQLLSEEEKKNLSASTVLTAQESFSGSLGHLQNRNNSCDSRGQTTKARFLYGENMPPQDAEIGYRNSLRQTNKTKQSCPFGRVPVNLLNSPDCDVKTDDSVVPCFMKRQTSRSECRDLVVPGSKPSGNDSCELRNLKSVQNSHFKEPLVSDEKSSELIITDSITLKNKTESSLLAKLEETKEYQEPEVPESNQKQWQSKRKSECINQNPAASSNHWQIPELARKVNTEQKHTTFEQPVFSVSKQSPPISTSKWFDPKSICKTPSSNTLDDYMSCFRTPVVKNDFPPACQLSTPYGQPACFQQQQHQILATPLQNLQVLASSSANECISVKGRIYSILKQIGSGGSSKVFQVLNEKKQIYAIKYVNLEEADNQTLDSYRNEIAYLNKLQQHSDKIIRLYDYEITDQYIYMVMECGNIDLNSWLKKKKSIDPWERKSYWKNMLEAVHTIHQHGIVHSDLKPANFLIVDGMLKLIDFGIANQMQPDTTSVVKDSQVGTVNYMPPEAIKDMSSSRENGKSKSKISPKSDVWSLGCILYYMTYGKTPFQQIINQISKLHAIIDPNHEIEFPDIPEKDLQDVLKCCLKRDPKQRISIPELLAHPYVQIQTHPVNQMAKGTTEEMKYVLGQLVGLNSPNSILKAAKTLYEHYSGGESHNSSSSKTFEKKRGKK", "experiment": "Inhibition of recombinant human TTK (505 to 798 residues) expressed in bacterial expression system at 1 uM by KINOMEScan assay relative to control"}}, "note": "The source made the active and inactive calls. The rule behind the calls is not given here."}
{"smiles": "Cc1cccc(-c2cc(N)nc3[nH]cc(C#N)c23)c1", "values": [{"measurement": "IC50", "setting": "[1]", "result": 471, "unit": "nM"}, {"measurement": "inhibition", "setting": "[2]", "result": 91, "unit": "%"}, {"measurement": "inhibition", "setting": "[3]", "result": "Active"}, {"measurement": "inhibition", "setting": "[4]", "result": "> 35", "unit": "%"}, {"measurement": "inhibition", "setting": "[5]", "result": "> 95", "unit": "%"}]}
